Consider seven compounds from ChEMBL document CHEMBL1148951, “New macrolides from the sponge Chondrosia corticata” (2004).

Common to all, as to type: functional
The subject of one experiment is K562. As to the kind of experiment: Cytotoxicity against human K562 cells by MTT assay. The conditions noted are these: read-out: LC50 (the source's name).
Another experiment has as its system Candida albicans. Briefly: Antifungal activity against Candida albicans at 2 ug/disk by paper disk method. The conditions noted are these: read-out: IZ. In a few lines: (§1)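 Paper disk diffusion assay with 2 µg of compound loaded per disk. The read-out is the diameter of the clear zone around the disk.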
A further experiment concerns Aspergillus niger. As to the kind of experiment: Antifungal activity against Aspergillus niger at 2 ug/disk by paper disk method. The conditions noted are these: read-out: IZ. In outline:
as §1

Values after ≈ are worked out from the molar mass of the structure shown.

Turning to `COC(CC1OC(=O)CC(O)C/C=C\C(=O)C(C)C(OC)c2coc(n2)-c2coc(n2)-c2coc(n2)/C=C\CCC1C)C(C)CCC(=O)C(C)C(C/C=C/N(C)C=O)OC` (stereo not drawn), the CC50 in the experiment with K562 amounted to 0.9 µg/mL (≈ 1.08 µM). In addition, the zone of inhibition at 2 µg/disc in the experiment with Candida albicans and in the experiment with Aspergillus niger was 10 mm each time.

Turning to `COC(CC1OC(=O)CC(O)CCCC(=O)C(C)C(OC)c2coc(n2)-c2coc(n2)-c2coc(n2)/C=C/CCC1C)C(C)CCC(=O)C(C)C(C/C=C/N(C)C=O)OC` (stereo not drawn) [DIHYDROHALICHONDRAMIDE], in the experiment with K562, the CC50 was determined as 0.32 µg/mL (≈ 0.381 µM). The zone of inhibition at 2 µg/disc is 19 mm in the experiment on Candida albicans and 11 mm with Aspergillus niger.

Take `COC(CC1OC(=O)CC(O)C/C=C/C(=O)C(C)C(OC)c2coc(n2)-c2coc(n2)-c2coc(n2)/C=C/CCC1C)C(C)CCC(=O)C(C)C(C/C=C/N(C)C=O)OC` (stereo not drawn) [HALICHONDRAMIDE]: in the experiment with K562, the CC50 was 0.19 µg/mL (≈ 0.227 µM). For the same compound, the zone of inhibition at 2 µg/disc came to 18 mm in the experiment on Candida albicans and 21 mm with Aspergillus niger.

`COC(=O)c1coc(/C=C/CCC(C)C(CC(OC)C(C)CCC(=O)C(C)C(C/C=C/N(C)C=O)OC)OC(=O)CC(O)C/C=C/C(=O)C(C)C(OC)c2coc(C(N)=O)n2)n1` (stereo not drawn) [HALISHIGAMIDE D]: the CC50 in the experiment on K562 came to 92 µg/mL (≈ 105 µM).

For `COC(CC1OC(=O)CC(O)CC(O)CC(=O)C(C)C(OC)c2coc(n2)-c2coc(n2)-c2coc(n2)/C=C/CCC1C)C(C)CCC(=O)C(C)C(C/C=C/N(C)C=O)OC` (stereo not drawn) [JASPISAMIDE A], the CC50 in the experiment on K562 is 0.31 µg/mL (≈ 0.363 µM). The zone of inhibition at 2 µg/disc amounted to 18 mm in the experiment with Candida albicans and 10 mm in the experiment with Aspergillus niger.

As for `COC(CC1OC(=O)CC(O)/C=C/CC(=O)C(C)C(OC)c2coc(n2)-c2coc(n2)-c2coc(n2)/C=C/CCC1C)C(C)CCC(=O)C(C)C(C/C=C/N(C)C=O)OC` (stereo not drawn) [NEOHALICHONDRAMIDE], the CC50 with K562 worked out at 0.38 µg/mL (≈ 0.454 µM). For the same compound, the values for the zone of inhibition at 2 µg/disc in the experiment on Candida albicans and with Aspergillus niger were 20 mm and 15 mm, respectively.

On to `COC(=O)c1nc(-c2nc(C(OC)C(C)C(=O)/C=C/CC(O)CC(=O)OC(CC(OC)C(C)CCC(=O)C(C)C(C/C=C/N(C)C=O)OC)C(C)CC/C=C/C(N)=O)co2)co1` (stereo not drawn) [SECOHALICHONDRAMIDE], for which, in the experiment on K562, the CC50 is more than 500 µg/mL. For the same compound, the zone of inhibition at 2 µg/disc with Candida albicans stood at 15 mm.
